Bioassay records from PubChem BioAssay.
CASP6 VEID inh: human caspase-6 inhibitors, primary screen, biochemical, VEID-R110 fluorescence, single point, set 2 | P55212 | purified caspase-6, Z-VEID-R110 cleavage fluorescence | inhibition, % at 12.5 µM | 350,000 tested, 0.53% active | AID 686996, 2013;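 active means mean inhibition across replicates at least about 35%, with every replicate also reaching that limit, limit read from the data; inconclusive means only one of the two criteria met; inactive means neither criterion met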;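 further: 0% = median of neutral control wells and 100% = no fluorescence left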
Target sequence (P55212 24-179 limits assumed): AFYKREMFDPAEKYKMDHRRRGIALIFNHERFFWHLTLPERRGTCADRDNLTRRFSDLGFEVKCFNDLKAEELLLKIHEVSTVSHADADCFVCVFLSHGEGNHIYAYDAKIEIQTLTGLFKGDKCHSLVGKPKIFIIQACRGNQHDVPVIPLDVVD
Target sequence (P55212 194-293 limits assumed): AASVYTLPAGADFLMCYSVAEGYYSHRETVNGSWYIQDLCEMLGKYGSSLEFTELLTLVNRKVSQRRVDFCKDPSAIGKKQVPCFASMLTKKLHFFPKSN
Vif inh: HIV Vif self-association inhibitors, primary screen, imaging, HEK293T, single point; HEK293T cells, Vif self-association by quenched fluorescence, 24 h; inhibition, % at 7.49 µM; 340,000 tested, 0.35% active; in the data active means inhibition above about 50%, passing the limit was not always enough; inconclusive means no clear call, values can overlap the other calls; inactive means below about 31%
Myeloid diff 2: induction of myeloid progenitor differentiation, primary screen, cell-based, flow cytometry, MLPCN library. AID 624256, 2012. calls only at 10 µM. ER-HoxA9 myeloid progenitors, lysozyme-GFP differentiation. 360,000 tested, 1% active;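 active means normalized GFP-positive differentiation at or above the plate's own cutoff, the solvent-only control mean plus 3 SD; inconclusive means no clear call, values can overlap the other calls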;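 further: cells exposed to compound for four days before flow analysis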
T cell HTS: modulators of CD8 T cell-vesicle binding, primary screen, mouse 2C CD8+ T cells, flow cytometry; 2C CD8+ T cell-vesicle binding; stronger effect = lower value; response (vesicle binding), % at 7 µM; 330,000 tested, 0.068% active; AID 2052, 2009;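 active means response, share of CD8 T cells binding vesicles, and their 90th percentile fluorescence all below set limits, cut at about 80% in these data, passing the limit was not always enough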;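 further: values below 100% mean blocked vesicle binding to the CD8+ T cells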
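Test system: purified 2C TCR transgenic mouse naive CD8+ T cells. Probe or stimulus: QL9-peptide-loaded Drosophila micro-vesicles bearing Ld, ICAM-1 and B7-1. Incubation: binding step 1.5 h, 37 °C, antibody labelling 20 min, ice. Measured by: flow cytometry of vesicle-bound cells.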
Starred values were filed as active, the others as inactive; i = inactive; ? = inconclusive; · = no result given; + = active, no number; ! = not confirmed by another sample. Compounds with a hit are over-represented: about 1.4% of the library has one in this group of screens.

SMILES	CASP6 VEID inh	Vif inh	Myeloid diff 2	T cell HTS
COc1ccc(NC(=O)N(C)C[C@H]2Oc3ccc(NS(=O)(=O)c4ccc(Cl)cc4)cc3CC(=O)N([C@H](C)CO)C[C@@H]2C)cc1	-1.3	·	·	·
COc1ccc(-c2nnn(CC(=O)N(Cc3ccco3)C(C(=O)NCC3CCCO3)c3ccco3)n2)cc1 (configuration not stated)	1.7	4.2	i	187.3
COCC(=O)N(C)C[C@@H]1Oc2ncc(C3=CCCC3)cc2C(=O)N([C@@H](C)CO)C[C@H]1C	-0.8	·	·	·
Cc1ccc(S(=O)(=O)Nc2ccc3c(c2)C(=O)N([C@H](C)CO)C[C@@H](C)[C@H](CN(C)C(=O)Nc2ccc(C(F)(F)F)cc2)O3)cc1	2.2	·	·	·
CN(C)c1ccc(/C=C2\C(=N)N3N=C(CC(=O)N4CCCCC4)SC3=NC2=O)cc1	·	·	+	552.3
Cc1nc(SCc2c(F)cccc2Cl)c2c(=O)n(C)c(=O)n(C)c2n1	-0.7	8.4	+	417.1
Cc1ccc(CNC(=O)CCC(=O)Nc2nnc(C3CCCCC3)s2)cc1	-3.5	5.4	i	243.0
C[C@H]1CN([C@@H](C)CO)S(=O)(=O)c2ccc(C#Cc3cccc(F)c3)cc2O[C@H]1CN(C)CC1CC1	-1.5	·	·	·
CN(CC(=O)Nc1ccc(OC(F)(F)F)cc1)C(=O)c1ccccc1SCC(=O)N1CCCC1	80.6*	-0.1	i	·
Cc1cccc(C)c1NC(=O)COC(=O)C1Cc2ccccc2CN1C(=O)c1ccccc1 (configuration not stated)	·	2.6	i	378.2
Clc1ccc(-c2cn(-c3ccccc3)c3[n+]2CCS3)cc1	-1.8	1.9	·	431.4
O=[N+]([O-])c1cccc(-c2nc(-c3ccccc3)no2)c1	-3.0	9.3	i	228.9
C[C@H]1CN([C@@H](C)CO)S(=O)(=O)c2ccc(C3=CCCCC3)cc2O[C@H]1CN(C)C(=O)C1CCCCC1	-0.1	·	·	·
COc1ccc2c3c([nH]c2c1)[C@@H](CO)N(C(=O)c1cnccn1)CC31CCN(S(C)(=O)=O)CC1	-0.5	·	·	·
CCCc1nn(-c2cc(Cl)ccc2OC)c2c1C(=O)CCC2	-2.1	-20.1	i	445.2
Cc1ccc(C(=O)NCCN2CCOCC2)c(Cl)c1	0.6	7.1	+	486.7
CC[n+]1ccc(/C=C/c2ccc(N(C)C)cc2)c2ccccc21	-6.9	-24.4	+	·
Oc1c(Br)cc(Br)c2cccnc12	10.5	5.5	i	·
O=C(NCCNC(=O)Nc1ccc(Cl)cc1)Nc1ccc(Cl)cc1	-0.6	-1.1	+	·
O=S(=O)(O)c1cccc2cccc(Nc3ccccc3)c12	56.2*	5.8	i	459.5
COc1ccc(-c2c(C#Cc3ccsc3)c3cc(-c4ccc5[nH]ccc5c4)ccc3n2C)cc1	-1.7	15.1	+	829.3
CN(C)C(=O)c1cccc(-c2cnc3c(NC=O)cc(-c4ccccc4N(C)C)cn23)c1	2.5	?	+	·
CCOC(=O)CSc1nc(N)c(C#N)c(-c2cccs2)c1C#N	·	-9.2	i	310.3
CCCNC(=O)N(C)C[C@H]1Oc2ncc(-c3ccccc3)cc2C(=O)N([C@H](C)CO)C[C@@H]1C	-1.4	·	·	·
COCC(=O)N1CCC2(CC1)CN(C(=O)CN1CCOCC1)[C@@H](CO)c1c2c2ccc(OC)cc2n1C	0.2	·	·	·
SMILES	CASP6 VEID inh	Vif inh	Myeloid diff 2	T cell HTS
Cc1c2ccccc2c(C)c2c1ccc1ccccc12	-0.3	-3.6	i	765.1
CCOC(=O)c1c(C)[nH]c(C)c1S(=O)(=O)NCCc1sccc1C	4.3	-7.1	+	286.2
Cc1noc(C)c1C(=O)N1CCC2(CC1)Oc1ccc(F)cc1C(=O)C21CC(c2ccc(Cl)cc2)=NO1 (configuration not stated)	4.8	18.2	+	503.1
Nc1cccc2cc(S(=O)(=O)O)ccc12	64.3*	5.6	i	·
O=C1c2ccccc2C(=O)c2cc(N3CCCCC3)ccc21	1.2	-5.9	+	·
CN(C)C(=O)[C@H]1[C@H](CO)[C@H]2Cn3c(ccc(-c4ccccc4F)c3=O)[C@H]2N1C(=O)c1cnccn1	-2.0	·	·	·
CC(C)NCCOc1cccc(Br)c1	·	55.9*	i	295.1
O=C(Nc1ccc2c(c1)[C@@H]1C[C@H](CC(=O)N3CCCCC3)O[C@@H](CO)[C@@H]1O2)c1ccc2c(c1)OCO2	-2.9	·	·	·
Cc1nc(S/C(=C\c2ccc(-c3ccc(C(=O)O)c(Cl)c3)o2)C(=O)O)n[nH]1	58.5*	5.7	i	·
COc1cc(N2CCCC2)c(OC)cc1/C=C(/C#N)c1ccc(F)cc1	·	63.1*	·	323.1
CC(=O)[C@@]1(O)Cc2c(O)c3c(c(O)c2[C@H](O[C@H]2C[C@H](N)[C@H](O)[C@H](C)O2)C1)C(=O)c1ccccc1C3=O	-32.4	66.5*	?	·
CC=Cc1ccc2n(c1=O)C[C@@H]1[C@@H](CO)[C@H](C(=O)NC3CCCC3)N[C@H]21 (mixture of isomers)	-4.8	·	·	·
O=C(Cn1c(=O)cnc2ccccc21)Nc1ccccc1N1CCOCC1	-1.2	0.1	i	366.3
Cn1c(Cn2c(=O)sc3ccccc32)nnc1SCC(=O)NC1CCCCC1	·	-12.6	i	67.6*
CC1CCc2[nH]c3ccc(C(=O)O)cc3c2C1 (configuration not stated)	48.4*	-0.9	i	134.2
CCCC#Cc1cnc2c(c1)C(=O)N([C@@H](C)CO)C[C@H](C)[C@H](CN(C)C(=O)CN1CCOCC1)O2	2.0	·	·	·
COc1ccc(OC)c(N(C(=O)c2ccco2)C(C(=O)NC2CCCC2)c2ccc(N3CCOCC3)cc2)c1 (configuration not stated)	0.8	13.7	i	361.3
COCC(=O)N1CC2(C1)[C@@H](c1ccccc1)[C@H](CO)N2C(=O)c1cccnc1	3.6	·	·	·
COc1ccc(OCCOC(=O)c2nc3nccc(C)n3n2)cc1	-0.3	-9.1	i	196.9
CN(C)c1ccc(/C=C/c2nc3ccccc3c(=O)n2-c2ccc(C(=O)O)cc2)cc1	5.7	17.5	+	228.9
CCOC(=O)c1cc(Br)c(=O)n2ccccc12	·	1.6	i	214.1
CCOc1cc(NS(=O)(=O)c2ccc(OC)cc2)c(OCC)cc1NC(=O)c1ccco1	·	-19.0	+	392.7
C[C@H]1CN([C@@H](C)CO)S(=O)(=O)c2ccc(C#CCN(C)C)cc2O[C@H]1CN(C)Cc1ccc2c(c1)OCO2	36.1*	·	·	·
